Laboratory results taken from ChEMBL document CHEMBL4145643, “Antiplasmodial β-Triketone-Flavanone Hybrids from the Flowers of the Australian Tree Corymbia torelliana” (J Nat Prod, 2018).
The source made the active and inactive calls. No cut-off for these calls is given here.

Tests used:
[1] = tested on: HEK293; assay: Cytotoxicity against human HEK293 cells at 40 uM after 72 hrs by resazurin dye based fluorescence assay; format: cell-based; details: hek293, 72 h
In short: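 HEK293 cells grown in DMEM with 10% FBS, seeded at 2000 cells/well 24 h before dosing. Compounds given as in the parasite assay (top 40 μM), 72 h at 37 °C and 5% CO2. Medium then replaced with 44 μM resazurin; fluorescence (530/595 nm) read after a further 5–6 h. Normalized to in-plate controls.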

[2] = tested on: Plasmodium falciparum; assay: Antiplasmodial activity against drug-sensitive Plasmodium falciparum 3D7 ring stage infected in human erythrocytes after 72 hrs by DAPI staining based method; format: functional, organism-based; details: 3D7, 72 h
In short: (§1)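 Sorbitol-synchronized ring-stage parasites in O+ erythrocytes (2% parasitemia, 0.3% hematocrit), culture medium RPMI-1640 with Albumax and human serum. 16-point dilution series, 40 μM to 0.5 nM, 72 h at 95% N2/5% O2/5% CO2. Parasites stained with DAPI in Triton X-100/saponin permeabilization buffer, counted by confocal imaging. Normalized to 0.4% DMSO and 5 μM puromycin controls. IC50 from four-parameter logistic fit.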

[3] = tested on: Plasmodium falciparum; assay: Antiplasmodial activity against 4-aminoquinoline/antifolates-resistant Plasmodium falciparum Dd2 ring stage infected in human erythrocytes at 40 uM after 72 hrs by DAPI staining based method; format: functional
In short: (§2)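 Sorbitol-synchronized ring-stage parasites at 2% parasitemia, 0.3% hematocrit in human O+ erythrocytes. Culture medium: RPMI-1640 with glutamine, hypoxanthine, Albumax, human serum. 16-point concentration-response, 40 μM to 0.5 nM. Incubated 72 h under 95% N2, 5% O2, 5% CO2. DAPI added in permeabilization buffer (Triton X-100, saponin, EDTA). Parasites counted by confocal high-content imaging. Normalized to DMSO and 5 μM puromycin controls. IC50 from four-parameter logistic fit.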

[4] = tested on: Plasmodium falciparum; assay: Antiplasmodial activity against 4-aminoquinoline/antifolates-resistant Plasmodium falciparum Dd2 ring stage infected in human erythrocytes after 72 hrs by DAPI staining based method; format: functional, organism-based; details: Dd2, 72 h
In short: as §2, with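 “erythrocytes.” for “erythrocytes. Culture medium: RPMI-1640 with glutamine, hypoxanthine, Albumax, human serum.”, “nM.” for “nM. Incubated 72 h under 95% N2, 5% O2, 5% CO2.”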

[5] = tested on: Plasmodium falciparum; assay: Antiplasmodial activity against drug-sensitive Plasmodium falciparum 3D7 ring stage infected in human erythrocytes at 40 uM after 72 hrs by DAPI staining based method; format: functional, organism-based; in short: as §1

## CCN(CC)CCCC(C)Nc1ccnc2cc(Cl)ccc12 (stereo not given) [CHLOROQUINE]
[1]; 40 µM
  Activity: Non-Toxic

## Cc1c(O)c([C@H](CC(C)C)C2=C(O)C(C)(C)C(=O)C(C)(C)C2=O)c(O)c2c1O[C@H](c1ccccc1)CC2=O
[1]; 40 µM
  Activity: 75%
[2]
  IC50: 3.2 µM

## C[C@H]1[C@H](OC(=O)CCC(=O)O)O[C@@H]2O[C@@]3(C)CC[C@H]4[C@H](C)CC[C@@H]1[C@@]24OO3 [ARTESUNATE]
[1]; 20 µM, in the assay text read “20 uM” for “40 uM”
  Activity: 94%
[2]
  IC50: 0.001 µM

## CC(C)C[C@H]1C[C@@]2(CC[C@H]3C[C@@H]2C3(C)C)OC2=C1C(=O)C(C)(C)C(=O)C2(C)C
[1]; 40 µM
  Activity: Non-Toxic
[2]
  IC50: 16.6 µM
[3]
  Activity: inactive

## C[C@H]1[C@@H](O)O[C@@H]2O[C@@]3(C)CC[C@H]4[C@H](C)CC[C@@H]1[C@@]24OO3 [ARTENIMOL]
[1]; 20 µM, in the assay text read “at 20 uM” for “at 40 uM”
  Activity: 83%
[2]
  IC50: 0.0004 µM
[4]
  IC50: 0.00043 µM

## Cc1c(O)c2c(c3c1OC1=C(C(=O)C(C)(C)C(=O)C1(C)C)[C@H]3CC(C)C)O[C@H](c1ccccc1)CC2=O
[1]; 40 µM
  Activity: Non-Toxic
[2]
  IC50: 7.2 µM

## Cc1c(O)c([C@@H](CC(C)C)C2=C(O)C(C)(C)C(=O)C(C)(C)C2=O)c(O)c2c1O[C@H](c1ccccc1)CC2=O
[1]; 40 µM
  Activity: 75%
[2]
  IC50: 3.2 µM

## CCc1nc(N)nc(N)c1-c1ccc(Cl)cc1 [PYRIMETHAMINE]
[1]; 40 µM
  Activity: 62%
[3]
  Activity: 62%

## Cc1c(O)c2c(c3c1OC1=C(C(=O)C(C)(C)C(=O)C1(C)C)[C@@H]3CC(C)C)O[C@H](c1ccccc1)CC2=O
[1]; 40 µM
  Activity: Non-Toxic
[2]
  IC50: 7.2 µM

## CC(C)CC[C@]1(O)[C@H](O)C(C)(C)[C@@H](O)C(C)(C)[C@@H]1O
[1]; 40 µM
  Activity: Non-Toxic
[3]
  Activity: inactive
[5]
  Activity: inactive

## Cc1c2c(c(O)c3c1OC1=C(C(=O)C(C)(C)C(=O)C1(C)C)C3CC(C)C)C(=O)C[C@@H](c1ccccc1)O2 (stereo not given in full)
[1]; 40 µM
  Activity: Non-Toxic
[2]
  IC50: 9.8 µM
[4]
  IC50: 11.9 µM
